Apaf-1 act: activators of human Apaf-1 apoptosome, primary screen, biochemical, DEVD-Rh110 fluorescence, uHTS; Apoptotic protease-activating factor 1 (Homo sapiens), O14727; Apaf-1 apoptosome caspase-3 activation; stronger effect = lower value; activity change, negative = activation, % at 20 µM; 0.31% of 330,000 active; AID 489031, 2010;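 active = activity change at or below -40% at 20 µM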
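System: Reconstituted apoptosome of Apaf-1, cytochrome c, caspase-9, procaspase-3 | Reagent: dATP, cytochrome c, and (Z-DEVD)2-Rh110 caspase-3 substrate | Times: 30 min compound preincubation and 50 min reaction, both room temperature | Detection: Caspase-3-released Rh110 fluorescence, 540 nm emission, 480 nm excitation | Measure: Caspase-3 activity via Apaf-1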
Rh110 interf act: Rh110 fluorescence interference by putative Apaf-1 activators, confirmation, artefact control for Apaf-1 activator project, biochemical, 20 µM. 980 tested, under 10 active. AID 504616, 2011. fluorescence interference (activity change), % at 20 µM, hits read low. quenched caspase reaction, Ex480/Em540. shares compounds with Apaf-1 act;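 active = mean activity change at or below -40% when tested at 20 µM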
Apaf-1 act conf: Apaf-1 activators, single-dose retest, confirmation, biochemical, fluorescence, DEVD-Rh110, 20 µM; shares compounds with Apaf-1 act; reconstituted apoptosome caspase-3 activity; stronger effect = lower value; activity change, negative = activation, % at 20 µM; 5% of 980 active; AID 504617, 2011;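 active = mean activity change at or below -40%, meaning activation of 40% or more, at 20 µM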
A number is an active result; 0 = inactive; - = not tested or not shown. The list is a sample of the results.

SMILES	Apaf-1 act	Rh110 interf act	Apaf-1 act conf
Cc1ccc(NC2=CC(=O)C(=O)c3ccccc32)c(C)c1	0	-	-
O=C(Nc1cccc(-n2cnnn2)c1)c1ccc(C(F)(F)F)cc1	-67	0	0
CCOc1cc(/C=C(\C#N)C(=O)Nc2cccc(C(=O)O)c2)ccc1OCc1ccc(Br)cc1	-119	-	-
O=[N+]([O-])c1ccc(/C=C/c2ccc3cccc([N+](=O)[O-])c3n2)cc1	-107.3	0	0
N#Cc1ccc(C23CC4(C2)[C@H](CN(Cc2ccc(-c5ccccc5)cc2)[C@@H]4c2ccccc2)C3c2ccc(C(F)(F)F)cc2)cc1 (stereo partly specified)	0	-	-
CCCCCc1cc(=O)oc2c(C(CCN3CCCC3)c3cc(OC)c(OC)c(OC)c3)c(OC)cc(OC)c12 (stereo unspecified)	0	-	-
CN(C)c1cccc2c1c(NC(=O)c1ccc(F)cc1)nn2C	0	-	-
COC(=O)c1cc(C)nc2c1C(=O)C(=O)C=C2N1CCOCC1	0	-	-
Cn1nc(-c2ccc(Cl)cc2)c2cc(C(=O)NCCCN3CCCC3)sc21	0	-	-
CC1=NN(c2ccc(C(=O)O)cc2)C(=O)/C1=C/c1ccc(-c2ccccc2F)o1	0	-	-
C[C@H](CO)N1C[C@H](C)[C@@H](CN(C)Cc2ccc(-c3ccccc3)cc2)Oc2c(NC(=O)Cc3ccccc3)cccc2C1=O	0	-	-
Cn1c2c(c(=O)n(C)c1=O)CN(CCCN1CCOCC1)CN2	-59	0	0
COc1ccc(S(=O)(=O)N/N=C\c2ccc3c(c2)OCO3)c(OC)c1	-119.5	0	0
Cc1cc(OC(=O)c2ccccc2)n(CCC#N)n1	0	-	-
Cc1cc(C)c(S(=O)(=O)/N=C2/C=C(SCC(=O)O)C(=O)c3ccccc32)cc1C	0	-	-
CCC[C@@H](CN1CCC[C@H]1CN1C(N)=NC[C@H]1C(C)C)N1C[C@@H](Cc2ccccc2)N(CCCC2CCCC2)C1=N	0	-	-
O=C(Nc1ccccc1)Nc1ccc(O)c2ccccc12	0	-	-
Oc1cccc2c(NC(=S)Nc3ccc(OC(F)F)cc3)cccc12	0	-	-
FC(F)(F)c1cc(CCN2CCNC[C@H]2Cc2cccc3ccccc23)cc(C(F)(F)F)c1	0	-	-
O=C(Nc1ncccn1)c1cccc(F)c1	-48	0	0
Cc1cc(C)c(S(=O)(=O)Nc2ccc3c4c(cccc24)CC3)c(C)c1	0	-	-
S=c1[nH]nc(-c2ccncc2)n1/N=C/c1cn(-c2ccccc2)nc1-c1ccc(Cl)cc1	-59	0	0
CC1=NN(c2ccccc2)C(=O)/C1=C\c1ccc(Br)s1	0	-	-
O=C(C[C@H]1C[C@H](C(=O)N2CCCCC2)[C@@]2(CCc3ccccc3)c3[nH]c4ccc(Cl)cc4c3CCN2C1=O)NCCCn1ccnc1	0	-	-
CCCCC[n+]1ccn(C2=C([O-])c3ccccc3C(=O)/C2=N\S(=O)(=O)c2ccccc2)c1	0	-	-
SMILES	Apaf-1 act	Rh110 interf act	Apaf-1 act conf
CC(C)OCCCNC1=C(Cl)C(=O)c2ccccc2C1=O	0	-	-
CCOc1cc(N(CC)CC)ccc1/C=C(/C#N)c1nc2ccccc2[nH]1	-46	0	0
c1cc2cn[nH]c2cc1NC1CCCCCC1	0	-	-
COc1ccc(CC(=O)N(C)CC(=O)Nc2c(C)cccc2C)cc1S(=O)(=O)N1CCOCC1	0	-	-
CCCNC(=O)c1ccc(SC)cc1OC	-174	0	0
Cc1cc(C(=O)COc2cccc3cccnc23)c(C)n1C	0	-	-
Cc1cc(C)nc(NC(=O)CSc2nc3ccccc3o2)n1	-71	0	0
NC1=NC[C@H](Cc2ccc(O)cc2)N1CCCCC1CCCCC1	0	-	-
Cc1[nH]n(-c2ccccc2)c(=O)c1/C=N/NC(=O)c1cccc([N+](=O)[O-])c1	0	-	-
CC(NC(=O)Nc1ccc(F)cc1)c1ccc2c(c1)OCO2 (stereo unspecified)	-71	0	0
CCN(CC)S(=O)(=O)c1ccc(/C=C/C(=O)OCC#N)cc1	-82	0	0
CN(CCO)c1nc(N)c2c(N)nc3c(c2c1C#N)CC(=O)N3Cc1cccs1	0	-	-
Cc1ccc(NC(=O)Nc2nnc(CSCCOc3ccc(Cl)cc3)s2)cc1	-253	0	0
CC1=CC(C)(C)N2C(=O)C(=Nc3ccc(O)cc3)c3cccc1c32	0	-	-
COc1ccc2c(c1)OC[C@H]1[C@H]2N2C(=O)c3cc(OC)c(OC)cc3NC(=O)[C@@]2(C)[C@H]1c1ccccc1	-143	0	0
CCOC(=O)c1[nH]c(COC(=O)c2ccccc2NC(=O)c2ccco2)c(C(=O)OCC)c1C	-382.6	0	0
CC(=O)c1ccc(Nc2nc(-c3cccnc3)cs2)cc1	-208.2	0	0
C[C@H]1CN([C@@H](C)CO)C(=O)Cc2cc(NC(=O)CCC(F)(F)F)ccc2O[C@H]1CN(C)Cc1ccc(-c2ccccc2)cc1	0	-	-
